STAT1 act = STAT1 signaling activators, primary screen, cell-based, HTS, luciferase reporter. activation (% of control), % at 5.5 µM. NIH 3T3 STAT1-luciferase reporter, IFN-gamma, luminescence; 100% = IFN-gamma alone, no compound. 200,000 tested, 2.6% active;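 active = activation above the screen-wide mean activation plus 3 SD, cut at about 130% in these data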;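 note: raw ratio to IFN-gamma control signal so 100% means no change and 0% no light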
FLuc inh counter = firefly luciferase enzyme inhibitors, primary screen, artefact control for luciferase-based inhibitor screens, biochemical, luminescence, ATPLite; inhibition, % at 10 µM; Luciferin 4-monooxygenase (Photinus pyralis), P08659; 10 min; AID 1006, 2008; 200,000 tested, 1.5% active;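 active = inhibition above about 50% when tested at 10 µM, limit read from the data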
Target sequence (P08659 whole entry, looked up): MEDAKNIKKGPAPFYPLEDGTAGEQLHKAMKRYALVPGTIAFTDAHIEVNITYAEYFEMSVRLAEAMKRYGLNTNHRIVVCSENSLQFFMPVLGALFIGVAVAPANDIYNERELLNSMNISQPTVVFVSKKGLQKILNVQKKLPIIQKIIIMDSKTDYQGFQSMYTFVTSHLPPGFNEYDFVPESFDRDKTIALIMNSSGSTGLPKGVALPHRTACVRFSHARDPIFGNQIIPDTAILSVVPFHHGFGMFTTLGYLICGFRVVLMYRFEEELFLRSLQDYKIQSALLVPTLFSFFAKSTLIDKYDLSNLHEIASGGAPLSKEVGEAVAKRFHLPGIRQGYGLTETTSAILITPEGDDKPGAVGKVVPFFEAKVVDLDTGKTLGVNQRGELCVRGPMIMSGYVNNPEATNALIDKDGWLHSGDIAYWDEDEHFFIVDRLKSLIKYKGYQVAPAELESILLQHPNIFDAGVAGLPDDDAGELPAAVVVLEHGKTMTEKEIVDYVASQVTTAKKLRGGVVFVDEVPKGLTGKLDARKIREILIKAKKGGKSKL
NF-kB expr up = activators of NF-kB expression in neurons, primary screen, cell-based, HTS. 190,000 tested, 1.6% active. fold change at 12.5 µM. human neuronal cells, NF-kB reporter expression; stronger effect = higher value; in the data active = fold change above about 3.3
APP 5'UTR act = activators of APP 5'UTR luciferase reporter, primary screen, SH-SY5Y cells; SH-SY5Y APP 5'UTR luciferase reporter, luminescence; zero percent = DMSO vehicle wells; 190,000 tested, 1% active; activation, % at 2 µM; AID 1276, 2008;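 active = activation above a set limit, based on mean plus 3 SD of controls, cut at about 140% in these data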
FLuc act counter = FLuc activators, initial screening, artefact control for FLuc-dependent activation tests, biochemical, ATPlite luminescence; Luciferin 4-monooxygenase (Photinus pyralis), P08659; ATPlite luciferase biochemical, 10 min; 0 = ATP-free wells, 1 = DMSO control; activation factor at 10 µM; 200,000 tested, under 10 active; AID 1027, 2008;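 active = luciferase activation factor, scaled between plate controls, of at least 2 with compound at 10 µM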
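Assay system: Luciferase/luciferin detection reagent, cell-free biochemical luciferase assay / Also added: ATP substrate / Schedule: 10 min at ambient temperature / Measured by: luminescence measurement of luciferase light output / Benchmarks: low control with PBS replacing ATP, high control enzyme plus ATP without compound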
* = called active by the depositor. Sampled rows, rich in hits. Any-hit rate of the full collection: about 4.1%.

SMILES	STAT1 act	FLuc inh counter	NF-kB expr up	APP 5'UTR act	FLuc act counter
O=C(c1ccc(Cl)cc1)c1cnc(-c2ccccc2)s1	102.5	-1.2	1.33	7.7	1
O=C(O)c1cccnc1Nc1ccc(Cl)cc1	142.7*	-1.6	2.8	10.5	1
Clc1nc(-c2ccccc2)cc(-c2ccccc2)n1	91.7	-2.3	1.64	-15.1	1
CC(=O)OCCCNc1cc(Sc2nc3ccccc3s2)c2nonc2c1[N+](=O)[O-]	131.6*	-3.7	1.09	1.5	1
O=c1cc(-c2cccc(F)c2)[nH]c2ccccc12	107.9	-1.2	2.67	-93.8	1
Cc1ccc(-c2cc[n+](Cc3ccccc3)cc2)cc1	77.2	-3.2	1.07	3.8	1
CCOc1cc(CNc2ccc(N(C)C)cc2)cc(Br)c1OCC(=O)NC(C)(C)C	144.8*	-3.6	0.44	104.8	1
O=c1c2c(nc3cc(-c4ccccc4Cl)[nH]n13)CCS2	110.7	73.9*	2.12	119.6	0.3
COc1cc(C(=O)N(Cc2cccc(Cl)c2)C2CCS(=O)(=O)C2)cc(OC)c1OC (stereo not drawn)	99.4	-0.5	0.93	-12.9	1
CCc1cc2c(=O)c(-c3ccc4c(c3)OCCO4)coc2cc1OC(=O)c1ccco1	107.4	30.5	2.94	141.0*	0.7
N#Cc1ccc(CSc2nnc(Nc3ccccc3)s2)cc1	97.2	-9.2	1.08	-11.9	1.1
Clc1ccc(CSc2nnc(-c3ccc4c(c3)OCO4)o2)cc1	103.3	-3.1	1.24	-3.5	1
Cc1nc2ccc(NC(=O)c3ccc(N4C(=O)CCC4=O)cc3)cc2s1	93.6	-2.0	1.15	10.7	1
CCN(CC)c1ccc(/C=C(\C#N)c2ccccn2)cc1	91.8	84.9*	1.93	160.1*	0.2
CCc1ccccc1NC(=O)CSc1nnc(-c2ccco2)n1N	100.4	-7.2	0.99	6.3	1.1
Cn1c2ccccc2n2c(=O)c(Cl)c(-c3ccccc3)c(C#N)c12	88.7	-1.2	1.19	17.0	1
Cc1ccc(OCc2nc(-c3ccccn3)no2)cc1	126.9	33.3	5.1*	138.8*	0.7
COC(=O)[C@H](Cc1ccccc1)NC(=O)NCCC1=CCCCC1	99.7	-4.0	1.1	19.8	1
Cc1scc(C(=O)N/N=C/c2ccco2)c1C	117.7	54.4*	2.23	71.8	0.5
Cc1ccc(C(=O)NC2CCN(CC(=O)Nc3cccc([N+](=O)[O-])c3)CC2)cc1	100.7	6.2	1.13	-11.4	0.9
COc1ccc2c(c1)CC/C(=C/c1ccco1)C2=O	132.7*	81.1*	8.13*	181.2*	0.2
Cc1cnc(NC(=O)CSc2ccc(Cl)cc2)s1	96.7	-2.5	1.21	13.4	1
Cc1cc(NC(=O)C2CCCCC2)ccc1NC(=O)c1ccccc1Cl	97.0	-6.1	1.15	8.6	1.1
Cc1ccc(C(=O)/C=C2\NCC(C)NC2=O)cc1 (stereo not drawn)	110.1	68.7*	2.33	117.4	0.3
Cc1ccsc1/C=N\NC(=O)c1ccc2c(c1)OCO2	121.2	77.2*	4.31*	131.9	0.2
SMILES	STAT1 act	FLuc inh counter	NF-kB expr up	APP 5'UTR act	FLuc act counter
Cc1ccc(S(=O)(=O)N(C)CC(=O)N2CCCc3ccccc32)cc1	100.3	-5.6	0.89	6.3	1.1
CN(C)S(=O)(=O)Oc1cccc(C(=O)Nc2ccc(Cl)c(Cl)c2)c1	137.4*	1.1	4.23*	174.4*	1
COc1ccc(-n2nc3ccccc3n2)cc1	116.5	7.5	1.52	11.4	0.9
CC(C)(C)C1CCc2c(C(=O)N/N=C/c3cccs3)csc2C1 (stereo not drawn)	129.2*	7.1	2.4	16.6	0.9
O=C(/C=C/c1cccs1)N1CCc2ccccc21	133.7*	92.0*	8.11*	187.0*	0.1
c1ccc(-c2cn3c(n2)-c2ccccc2C3)cc1	114.7	87.2*	3.89*	152.3*	0.1
O=C(/C=C\Nc1ccc2c(c1)OCO2)c1ccc2c(c1)OCO2	51.2	89.3*	8.02*	197.2*	0.1
O=C(NC1=NCCS1)c1cccs1	98.2	-4.2	1.06	19.2	1
CC1CCN(C(=O)COC(=O)c2n[nH]c3ccccc23)CC1	124.7	54.7*	2.45	67.0	0.5
C=C(C)C1CC=C(C)/C(=N/NC(=O)c2cccs2)C1 (stereo not drawn)	129.2*	42.6	3.18	63.0	0.6
Cc1ccc(C(=O)NCCCc2ccccc2)c(C)c1	136.0*	12.2	1.08	160.2*	0.9
c1ccc(-n2cnc3cc(NCc4ccccn4)ccc32)cc1	130.9*	14.8	2.14	85.7	0.9
Cc1ccccc1C(=O)NC(=S)Nc1ccc2[nH]c(=O)[nH]c2c1	106.1	-5.6	1.41	6.6	1.1
Cc1nc2ccccc2c(=O)n1N(c1ccccc1)c1ccccc1	100.4	-7.8	1.04	-11.0	1.1
O=C(Nc1ccc(Cl)cc1)Nc1ccccc1C(=O)O	76.7	90.1*	4.55*	119.2	0.1
CC1=NN(c2ccccc2)C(=O)/C1=C/c1c(O)n(-c2ccc(F)c(Cl)c2)[nH]c1=O	142.5*	30.9	1.81	15.4	0.7
CC(=O)NC(CCS(C)(=O)=O)C(=O)N1CCc2ccccc21 (stereo not drawn)	105.5	-6.0	1.3	-9.1	1.1
Oc1ccc(Br)cc1-c1cc(-c2ccccc2)n[nH]1	103.9	-2.1	1.13	-2.7	1
COc1cccc(C(=O)O/N=C(\N)c2ccncc2)c1	138.8*	88.8*	2.53	105.6	0.1
Cc1cccnc1Sc1c([N+](=O)[O-])ncn1C	107.4	-3.0	1.09	2.0	1
COc1ccc(-n2nc3cc(C)c(NC(C)=O)cc3n2)cc1	62.6	81.3*	2.33	123.1	0.2
CCOC(=O)c1ccccc1NC(=O)c1n[nH]c(=O)c2ccccc12	84.9	-2.3	3.71*	-0.3	1
CCc1nnc(NC(=S)Nc2ccccc2)s1	131.8*	18.0	3.34*	48.6	0.8
CCNc1nc(N)c(C(=O)c2ccc(Cl)s2)s1	144.2*	2.8	3.72*	58.3	1
O=C(CSc1nnc(NC(=O)c2ccco2)s1)Nc1ccc2c(c1)OCCO2	98.4	54.6*	0.98	16.0	0.5
COC(=O)c1ccc(CO/N=C/c2ccc(OC)cc2)o1	120.6	-1.7	4.61*	10.6	1
O=C(O)CCC(=O)NNc1ccccc1[N+](=O)[O-]	97.8	-5.7	1.06	15.0	1.1
O=C(COc1ccc(Br)cc1CNCCCN1CCOCC1)Nc1ccccc1	97.9	-7.7	0.89	-13.8	1.1
